From ChEMBL document CHEMBL4251718, “Isolation of Imaqobactin, an Amphiphilic Siderophore from the Arctic Marine Bacterium Variovorax Species RKJM285” (J Nat Prod, 2018)
Activity calls are given as the source filed them. The calls are words filed in the database; no cut-off is given here.

Experiments:
Staphylococcus aureus = assay: Antibacterial activity against methicillin-resistant Staphylococcus aureus ATCC 33591 after 22 hrs by microbroth dilution method; format: functional, organism-based; conditions: ATCC 33591, 22 h
Method in brief: (§1)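 CLSI broth microdilution, run in triplicate. OD600 was read at time zero and again after 22 h at 37 °C, and percent growth inhibition was calculated from these readings. The free ligand and its Fe(III) and Ga(III) complexes were tested.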

[1] = Metal chelating activity assessed as Al3+-compound complex formation after 1 hr by LC-HRMS analysis
Method in brief: (§2)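 500 μg of ligand was dissolved in 1 mL PBS (pH 7.5) and stirred with excess (15 mg) AlCl3, AuCl3 or VCl3 at room temperature for 1 h. Samples went through C18 SPE with a water wash and MeOH elution, were dried, and were redissolved at 500 μg mL−1 in MeOH. Complexes were detected by C18 LC-HRMS using a water/acetonitrile 0.1% formic acid gradient.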

Proteus vulgaris = assay: Antimicrobial activity against Proteus vulgaris ATCC 12454 after 22 hrs by micro broth dilution assay; format: functional, organism-based; conditions: ATCC 12454, 22 h; method in brief: as §1
Keratinocyte = assay: Cytotoxicity against human epidermal keratinocytes after 24 hrs by alamar blue assay
Method in brief: (§3)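 Cytotoxicity was measured with Alamar blue. Fluorescence (ex 560/12, em 590 nm) was read at time zero and 4 h after Alamar blue addition, and IC50 values were calculated from these readings. The free ligand and its Fe(III) and Ga(III) complexes were tested.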

[2] = Metal chelating activity assessed as Au3+-compound complex formation after 1 hr by LC-HRMS analysis; method in brief: as §2
Enterococcus faecium = assay: Antimicrobial activity against vancomycin-resistant Enterococcus faecium EF379 after 22 hrs by micro broth dilution assay; format: functional, organism-based; conditions: EF379, 22 h; method in brief: as §1
[3] = Metal chelating activity assessed as V3+-compound complex formation after 1 hr by LC-HRMS analysis; method in brief: as §2
Staphylococcus warneri = assay: Antimicrobial activity against Staphylococcus warneri ATCC 17917 after 22 hrs by micro broth dilution assay; format: functional, organism-based; conditions: ATCC 17917, 22 h; method in brief: as §1
Vero = assay: Cytotoxicity against African green monkey Vero cells after 24 hrs by alamar blue assay; format: cell-based; conditions: chlorocebus sabaeus; method in brief: as §3

For `CCCCCCCCCCCC(=O)NC(CCCN(O)C=O)C(O)C(C)C(=O)N[C@@H](CO)C(=O)N[C@@H]1CCCN(O)C(=O)CC(C)OC(=O)[C@H]([C@@H](O)C(=O)O)NC(=O)[C@H]([C@@H](C)O)NC1=O` (some centres undefined), the IC50 (Staphylococcus aureus) was 35 µM, the Activity [1] was “Active” and the IC50 (Proteus vulgaris) was 14 µM. The Activity (Keratinocyte) was “Non-Toxic”, the Activity [2] was “Active” and the IC50 (Enterococcus faecium) was 11 µM. For the same compound, the Activity [3] was “Active”, the IC50 (Staphylococcus warneri) was 28 µM and the Activity (Vero) was “Non-Toxic”.
